# In ChEMBL document CHEMBL5724801, “EUbOPEN Chemogenomics Library - Multiplex” (2024):
# Values joined by “and” are separate entries in the source; they are usually repeats but may differ in a detail not shown here. Identical values can stand only once.
# Test system: HEK-293T
# Test: Multiplex assay against HEK293T
# Assay type: toxicity, cell-based
# Conditions: human, 12 h, 1 µM, compound concentration 1 uM
# Outline: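 Phenotypes for tubulin, mitochondrial mass and membrane permeability are expressed as per cents of healthy-nucleus cells. Cells were stained live at seeding with Hoechst33342, BioTracker Green Microtubule Cytoskeleton Dye, MitoTracker Red and Annexin V Alexa Fluor 680, then imaged after compound addition on a CQ1 microscope at 37°C and 5% CO2. Machine-learning gating in CellPathfinder separated Hoechst high-intensity objects from normal cells, divided normal cells by nuclear state (healthy, pyknosed, fragmented) and divided pyknosed cells into mitotic or apoptotic.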
Structure (SMILES),Population Apoptotic (%),Population Fragmented Nuclei (%),Population Healthy Nuclei (%),Population Hoechst High Intensity Objects (%),Population Membrane Permeable-Phenotype (%),Population Mitochondria Different-Phenotype (%),Population Mitotic Cells (%),Population Normal (%),Population Pyknosed Nuclei (%),Population Tubulin-Different-Phenotype (%)
CCNC1(C(N)=O)CCN(c2ncnc3c2nc(-c2ccccc2Cl)n3-c2ccc(Cl)cc2)CC1 [OTENABANT],51% and 58%,8%,80% and 76%,10% and 6%,0%,48% and 66%,48% and 41%,89% and 93%,10% and 15%,52% and 44%
COc1ccc(-n2c(C)c([N+](=O)[O-])c3ccc(O)cc32)cc1,6.21% and 10.43%,1.16% and 7.69%,–,0%,1.02% and 0%,36.04% and 17.65%,93.79% and 89.57%,100%,41.91% and 80.42%,–

# Same assay, conditions: human, 12 h, 1 µM, compound concentration 1 uM
row,Structure (SMILES),Total Cell Count
1,CCNC1(C(N)=O)CCN(c2ncnc3c2nc(-c2ccccc2Cl)n3-c2ccc(Cl)cc2)CC1 [OTENABANT],401 and 333
2,COc1ccc(-n2c(C)c([N+](=O)[O-])c3ccc(O)cc32)cc1,346 and 143

# Same assay, conditions: human, 12 h, 10 µM, compound concentration 10 uM
Structure (SMILES),Population Apoptotic (%),Population Fragmented Nuclei (%),Population Healthy Nuclei (%),Population Hoechst High Intensity Objects (%),Population Membrane Permeable-Phenotype (%),Population Mitochondria Different-Phenotype (%),Population Mitotic Cells (%),Population Normal (%),Population Pyknosed Nuclei (%),Population Tubulin-Different-Phenotype (%)
CCNC1(C(N)=O)CCN(c2ncnc3c2nc(-c2ccccc2Cl)n3-c2ccc(Cl)cc2)CC1 [OTENABANT],46% and 63%,3% and 4%,74% and 67%,16% and 9%,0%,82% and 96%,53% and 36%,83% and 90%,22% and 27%,50% and 43%
COc1ccc(-n2c(C)c([N+](=O)[O-])c3ccc(O)cc32)cc1,9.49% and 17.86%,2.91% and 1.47%,–,0.24% and 0.73%,0.41% and 0%,38.27% and 18.18%,90.51% and 82.14%,99.76% and 99.27%,38.26% and 82.35%,–

# Same assay, conditions: human, 12 h, 10 µM, compound concentration 10 uM
row,Structure (SMILES),Total Cell Count
1,CCNC1(C(N)=O)CCN(c2ncnc3c2nc(-c2ccccc2Cl)n3-c2ccc(Cl)cc2)CC1 [OTENABANT],381 and 251

# Same assay, conditions: human, 24 h, 1 µM, compound concentration 1 uM
Structure (SMILES),Population Apoptotic (%),Population Fragmented Nuclei (%),Population Healthy Nuclei (%),Population Hoechst High Intensity Objects (%),Population Membrane Permeable-Phenotype (%),Population Mitochondria Different-Phenotype (%),Population Mitotic Cells (%),Population Normal (%),Population Pyknosed Nuclei (%),Population Tubulin-Different-Phenotype (%)
CCNC1(C(N)=O)CCN(c2ncnc3c2nc(-c2ccccc2Cl)n3-c2ccc(Cl)cc2)CC1 [OTENABANT],49% and 40%,8% and 12%,80% and 75%,5,0%,43% and 47%,50% and 59%,94,11%,44% and 41%
COc1ccc(-n2c(C)c([N+](=O)[O-])c3ccc(O)cc32)cc1,11.43% and 19%,1.47% and 4.73%,72.84% and 27.7%,0,0.76% and 2.44%,19.9% and 19.51%,88.57% and 81%,100,25.69% and 67.57%,–

# Same assay, conditions: human, 24 h, 1 µM, compound concentration 1 uM
row,Structure (SMILES),Total Cell Count
1,CCNC1(C(N)=O)CCN(c2ncnc3c2nc(-c2ccccc2Cl)n3-c2ccc(Cl)cc2)CC1 [OTENABANT],474 and 442

# Same assay, conditions: human, 24 h, 10 µM, compound concentration 10 uM
Structure (SMILES),Population Apoptotic (%),Population Fragmented Nuclei (%),Population Healthy Nuclei (%),Population Hoechst High Intensity Objects (%),Population Membrane Permeable-Phenotype (%),Population Mitochondria Different-Phenotype (%),Population Mitotic Cells (%),Population Normal (%),Population Pyknosed Nuclei (%),Population Tubulin-Different-Phenotype (%)
CCNC1(C(N)=O)CCN(c2ncnc3c2nc(-c2ccccc2Cl)n3-c2ccc(Cl)cc2)CC1 [OTENABANT],40% and 64%,8% and 6%,71% and 77%,17% and 13%,1% and 0%,79% and 95%,59% and 35%,82% and 86%,19% and 15%,56% and 53%
COc1ccc(-n2c(C)c([N+](=O)[O-])c3ccc(O)cc32)cc1,20% and 19.35%,2.53% and 2.65%,71.03% and 35.76%,0% and 0.66%,0.97% and 1.85%,27.18% and 12.96%,80% and 80.65%,100% and 99.34%,26.44% and 61.59%,27.51% and 11.11%

# Same assay, conditions: human, 24 h, 10 µM, compound concentration 10 uM
row,Structure (SMILES),Total Cell Count
1,CCNC1(C(N)=O)CCN(c2ncnc3c2nc(-c2ccccc2Cl)n3-c2ccc(Cl)cc2)CC1 [OTENABANT],452 and 283
2,COc1ccc(-n2c(C)c([N+](=O)[O-])c3ccc(O)cc32)cc1,435 and 152

# Same assay, conditions: human, 48 h, 1 µM, compound concentration 1 uM
Structure (SMILES),Population Apoptotic (%),Population Fragmented Nuclei (%),Population Healthy Nuclei (%),Population Hoechst High Intensity Objects (%),Population Membrane Permeable-Phenotype (%),Population Mitochondria Different-Phenotype (%),Population Mitotic Cells (%),Population Normal (%),Population Pyknosed Nuclei (%),Population Tubulin-Different-Phenotype (%)
CCNC1(C(N)=O)CCN(c2ncnc3c2nc(-c2ccccc2Cl)n3-c2ccc(Cl)cc2)CC1 [OTENABANT],34% and 32%,12% and 8%,78% and 82%,4%,1% and 0%,29% and 30%,65% and 68%,95%,9% and 8%,30
COc1ccc(-n2c(C)c([N+](=O)[O-])c3ccc(O)cc32)cc1,9.35% and 22.41%,2.61% and 2.72%,87.04% and 65.76%,0.1% and 0%,3.78% and 1.65%,21% and 23.97%,90.65% and 77.59%,99.9% and 100%,–,–

# Same assay, conditions: human, 48 h, 1 µM, compound concentration 1 uM
row,Structure (SMILES),Total Cell Count
1,CCNC1(C(N)=O)CCN(c2ncnc3c2nc(-c2ccccc2Cl)n3-c2ccc(Cl)cc2)CC1 [OTENABANT],766 and 604

# Same assay, conditions: human, 48 h, 10 µM, compound concentration 10 uM
Structure (SMILES),Population Apoptotic (%),Population Fragmented Nuclei (%),Population Healthy Nuclei (%),Population Hoechst High Intensity Objects (%),Population Membrane Permeable-Phenotype (%),Population Mitochondria Different-Phenotype (%),Population Mitotic Cells (%),Population Normal (%),Population Pyknosed Nuclei (%),Population Tubulin-Different-Phenotype (%)
CCNC1(C(N)=O)CCN(c2ncnc3c2nc(-c2ccccc2Cl)n3-c2ccc(Cl)cc2)CC1 [OTENABANT],52% and 70%,13% and 10%,71% and 77%,16% and 14%,2% and 0%,78% and 89%,47% and 29%,83% and 85%,15% and 12%,66% and 57%
COc1ccc(-n2c(C)c([N+](=O)[O-])c3ccc(O)cc32)cc1,17.07% and 21.57%,3.71% and 2.48%,84.59% and 65.84%,0.14% and 0%,5.23% and 1.89%,33.9% and 25.47%,82.93% and 78.43%,99.86% and 100%,11.7% and 31.68%,–

# Same assay, conditions: human, 48 h, 10 µM, compound concentration 10 uM
row,Structure (SMILES),Total Cell Count
1,CCNC1(C(N)=O)CCN(c2ncnc3c2nc(-c2ccccc2Cl)n3-c2ccc(Cl)cc2)CC1 [OTENABANT],560 and 325
